{"data": "Measurements of several laboratories", "FLT3": "Receptor-type tyrosine-protein kinase FLT3 (FLT3, Homo sapiens, UniProt P36888)"}
{"Structure (SMILES)": "CNC(=O)c1ccccc1Nc1cc(Nc2ccc(N3CCOCC3)cc2OC)ncc1C(F)(F)F", "target": "FLT3", "observed": "enzyme activity", "action": "inhibitor", "tested at": "0.1 µM", "inhibition [%]": "> 50"}
{"Structure (SMILES)": "CNc1cccc2cc(C(=O)Nc3ccc(C(=O)O)cc3)c(=O)[nH]c12", "target": "FLT3", "observed": "enzyme activity", "action": "inhibitor", "tested at": "10 µM", "inhibition [%]": 7.9}
{"Structure (SMILES)": "COc1cc2ncnc(Nc3ccc(Oc4ccccc4)cc3C)c2cc1OC", "target": "Receptor-type tyrosine-protein kinase FLT3 (FLT3, Homo sapiens, UniProt P36888, D835Y)", "observed": "enzyme activity", "action": "inhibitor", "tested at": "1 µM", "inhibition [%]": 17}
{"Structure (SMILES)": "COc1cc2nccc(Oc3ccc(NC(=O)c4c5n(n(-c6ccc(F)cc6)c4=O)CCCC5)cc3)c2cc1OC", "target": "FLT3", "observed": "enzyme activity", "action": "inhibitor", "tested at": "0.1 µM", "inhibition [%]": 49}
{"Structure (SMILES)": "CC/C(=N\\NC(=O)NCc1cccc(O)c1)c1ccc(O)c(C)c1O", "target": "FLT3", "observed": "enzyme activity", "action": "inhibitor", "tested at": "0.1 µM", "inhibition [%]": 6}
{"Structure (SMILES)": "COc1cccc(Nc2cccc(-c3cnc4cc(-c5cnn(C)c5)ccn34)n2)c1", "target": "FLT3", "observed": "cell-free assay", "technique": "competition with immobilised ligand", "tested at": "8.4 nM", "inhibition [%]": "> 65"}
{"Structure (SMILES)": "CN(C)C1CCN(CC#Cc2nn(C3CCCC3)c3nc(NCc4ccccc4)ncc23)C1 (stereo not drawn)", "target": "FLT3", "observed": "enzyme activity", "action": "inhibitor", "technique": "FRET", "tested at": "0.1 µM", "inhibition [%]": 13}
{"Structure (SMILES)": "COc1cc2ncnc(Nc3ccc(Oc4ccccc4)c(C)c3C)c2cc1OC", "target": "FLT3", "observed": "enzyme activity", "action": "inhibitor", "tested at": "1 µM", "inhibition [%]": 15}
{"Structure (SMILES)": "Cn1cncc1C1=CN(c2ncnc3[nH]cnc23)CCS1", "target": "FLT3", "observed": "enzyme activity", "action": "inhibitor", "technique": "radiometric", "tested at": "2 µM", "inhibition [%]": 88.1}
{"Structure (SMILES)": "CCOc1cc(-c2nncn2C)ccc1Nc1ncc2cc(C)nc(NCC(C)(C)C)c2n1", "target": "FLT3", "observed": "enzyme activity", "action": "inhibitor", "technique": "FRET", "tested at": "1 µM", "inhibition [%]": 54}
{"Structure (SMILES)": "CS(=O)(=O)Nc1cccc(-c2csc(NC(=O)CSc3nc4nccnc4c(=O)n3CCc3ccccc3)n2)c1", "target": "FLT3", "observed": "enzyme activity", "action": "inhibitor", "tested at": "10 µM", "inhibition [%]": 8}
{"Structure (SMILES)": "Cn1cnc(Br)c1C1=CN(c2ncnc3[nH]cnc23)CCS1", "target": "FLT3", "observed": "enzyme activity", "action": "inhibitor", "technique": "radiometric", "tested at": "2 µM", "inhibition [%]": 80.5}
